Data taken from ChEMBL document CHEMBL1938268, “Synthesis, characterization and in vitro biological evaluation of some novel diarylsulfonylureas as potential cytotoxic and antimicrobial agents” (Bioorg Med Chem Lett, 2012).
Converted amounts (≈) assume the structure as drawn.

Tests used:
Aspergillus oryzae = test: Antifungal activity against Aspergillus oryzae NCIM 643 after 48 hrs by agar well diffusion assay; assay type: functional; conditions: NCIM 643, 48 h
Procedure, shortened: (§1)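 Fungal spore suspensions in sterile distilled water set to final 10⁶ CFU/mL; 0.1 mL spread on Potato-Dextrose-Agar. NCCLS agar well diffusion with NCIM standard strains: 6 mm wells given 0.1 mL compound diluted in 1% DMSO, final 16 to 512 µg/mL. Triplicate plates held 48 h at 28 0.2 °C. MIC is lowest concentration fully inhibiting growth.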

Klebsiella pneumoniae = test: Antibacterial activity against Klebsiella pneumoniae NCIM 5082 after 24 hrs by agar well diffusion assay; assay type: functional; conditions: NCIM 5082, 24 h
Procedure, shortened: (§2)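 Agar well diffusion per NCCLS; NCIM standard strains. Nutrient agar seeded with 0.1 mL bacterial suspension in sterile 0.85% saline at 10⁵ CFU/mL. Plates in triplicate, 37 0.5 °C, 24 h. MIC taken as lowest concentration giving complete growth inhibition.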

Bacillus pumilus = test: Antibacterial activity against Bacillus pumilus NCIM 2327 after 24 hrs by agar well diffusion assay; conditions: NCIM 2327, 24 h
Proteus vulgaris = test: Antibacterial activity against Proteus vulgaris NCIM 2813 after 24 hrs by agar well diffusion assay; assay type: functional; conditions: NCIM 2813, 24 h; procedure, shortened: as §2
Candida albicans = test: Antifungal activity against Candida albicans NCIM 3102 after 48 hrs by agar well diffusion assay; assay type: functional; conditions: NCIM 3102, 48 h; procedure, shortened: as §1
Escherichia coli = test: Antibacterial activity against Escherichia coli NCIM 2065 after 24 hrs by agar well diffusion assay; assay type: functional; conditions: NCIM 2065, 24 h; procedure, shortened: as §2
Micrococcus luteus = test: Antibacterial activity against Micrococcus luteus NCIM 2155 after 24 hrs by agar well diffusion assay; assay type: functional; conditions: NCIM 2155, 24 h; procedure, shortened: as §2
[1] = Toxicity against Brine shrimp nauplii after 24 hrs; assay type: organism-based; conditions: artemia salina, in vivo; read-out: ED50
Procedure, shortened: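 Artemia salina nauplii hatched 38 h in sterile brine (sea salt 38 g/L, pH 8.5) under aeration; 10 nauplii per vial exposed to graded compound concentrations in 5 mL final volume, 37 °C, 24 h under incandescent light. Survivors counted; percent lethality versus vehicle-treated controls; ED50 from probit analysis; podophyllotoxin positive control.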

Staphylococcus aureus = test: Antibacterial activity against Staphylococcus aureus NCIM 2079 after 24 hrs by agar well diffusion assay; assay type: functional; conditions: NCIM 2079, 24 h; procedure, shortened: as §2
Aspergillus niger = test: Antifungal activity against Aspergillus niger NCIM 548 after 48 hrs by agar well diffusion assay; assay type: functional; conditions: NCIM 548, 48 h; procedure, shortened: as §1
Penicillium chrysogenum = test: Antifungal activity against Penicillium chrysogenum NCIM 738 after 48 hrs by agar well diffusion assay; assay type: functional; conditions: NCIM 738, 48 h; procedure, shortened: as §1
Pseudomonas aeruginosa = test: Antibacterial activity against Pseudomonas aeruginosa NCIM 2036 after 24 hrs by agar well diffusion assay; assay type: functional; conditions: NCIM 2036, 24 h; procedure, shortened: as §2
Bacillus subtilis = test: Antibacterial activity against Bacillus subtilis NCIM 2063 after 24 hrs by agar well diffusion assay; assay type: functional; conditions: NCIM 2063, 24 h; procedure, shortened: as §2

| SMILES | MIC (Aspergillus oryzae) [µg/mL] | MIC (Klebsiella pneumoniae) [µg/mL] | MIC (Bacillus pumilus) [µg/mL] | MIC (Proteus vulgaris) [µg/mL] | MIC (Candida albicans) [µg/mL] | MIC (Escherichia coli) [µg/mL] | MIC (Micrococcus luteus) [µg/mL] | LC50 at 24 h [1] [µg/mL] | MIC (Staphylococcus aureus) [µg/mL] | MIC (Aspergillus niger) [µg/mL] | MIC (Penicillium chrysogenum) [µg/mL] | MIC (Pseudomonas aeruginosa) [µg/mL] | MIC (Bacillus subtilis) [µg/mL] |
| --- | --- | --- | --- | --- | --- | --- | --- | --- | --- | --- | --- | --- | --- |
| Cc1ccc(S(=O)(=O)NC(=O)Nc2ccccc2C(=O)/C=C/c2ccc(O)cc2)cc1 | 128 (≈ 293 µM) | 128 (≈ 293 µM) | 128 (≈ 293 µM) | 128 (≈ 293 µM) | 128 (≈ 293 µM) | 128 (≈ 293 µM) | 128 (≈ 293 µM) | 24.3 (≈ 55.7 µM) | 256 (≈ 586 µM) | 128 (≈ 293 µM) | 128 (≈ 293 µM) | 256 (≈ 586 µM) | 256 (≈ 586 µM) |
| CCOc1cc(/C=C/C(=O)c2ccccc2NC(=O)NS(=O)(=O)c2ccc(C)cc2)ccc1O | 512 (≈ 1070 µM) | 512 (≈ 1070 µM) | 64 (≈ 133 µM) | 512 (≈ 1070 µM) | 512 (≈ 1070 µM) | 64 (≈ 133 µM) | 512 (≈ 1070 µM) | 19.2 (≈ 40 µM) | 128 (≈ 266 µM) | 512 (≈ 1070 µM) | 512 (≈ 1070 µM) | 128 (≈ 266 µM) | 128 (≈ 266 µM) |
| COc1cc(/C=C/C(=O)c2ccccc2NC(=O)NS(=O)(=O)c2ccc(C)cc2)ccc1O | 128 (≈ 274 µM) | 128 (≈ 274 µM) | 64 (≈ 137 µM) | 128 (≈ 274 µM) | 128 (≈ 274 µM) | 64 (≈ 137 µM) | 128 (≈ 274 µM) | 17.8 (≈ 38.2 µM) | 128 (≈ 274 µM) | 128 (≈ 274 µM) | 128 (≈ 274 µM) | 64 (≈ 137 µM) | 64 (≈ 137 µM) |
| Cc1ccc(S(=O)(=O)NC(=O)Nc2ccccc2C(=O)/C=C/c2ccccc2[N+](=O)[O-])cc1 | 16 (≈ 34.4 µM) | 32 (≈ 68.7 µM) | 16 (≈ 34.4 µM) | 32 (≈ 68.7 µM) | 16 (≈ 34.4 µM) | 32 (≈ 68.7 µM) | 32 (≈ 68.7 µM) | 40.1 (≈ 86.2 µM) | 16 (≈ 34.4 µM) | 16 (≈ 34.4 µM) | 16 (≈ 34.4 µM) | 16 (≈ 34.4 µM) | 16 (≈ 34.4 µM) |
| Cc1ccc(S(=O)(=O)NC(=O)Nc2ccccc2C(=O)/C=C/c2cccc([N+](=O)[O-])c2)cc1 | 256 (≈ 550 µM) | 256 (≈ 550 µM) | 256 (≈ 550 µM) | 256 (≈ 550 µM) | 256 (≈ 550 µM) | 256 (≈ 550 µM) | 256 (≈ 550 µM) | 44.5 (≈ 95.5 µM) | 256 (≈ 550 µM) | 256 (≈ 550 µM) | 256 (≈ 550 µM) | 256 (≈ 550 µM) | 256 (≈ 550 µM) |
| Cc1ccc(S(=O)(=O)NC(=O)Nc2ccccc2C(=O)/C=C/c2cc(O)ccc2[N+](=O)[O-])cc1 | 64 (≈ 133 µM) | 64 (≈ 133 µM) | 16 (≈ 33.2 µM) | 64 (≈ 133 µM) | 32 (≈ 66.5 µM) | 16 (≈ 33.2 µM) | 64 (≈ 133 µM) | 18.3 (≈ 38 µM) | 16 (≈ 33.2 µM) | 64 (≈ 133 µM) | 64 (≈ 133 µM) | 16 (≈ 33.2 µM) | 16 (≈ 33.2 µM) |
| Cc1ccc(S(=O)(=O)NC(=O)Nc2ccccc2C(=O)/C=C/c2cccc(F)c2)cc1 | 64 (≈ 146 µM) | 64 (≈ 146 µM) | 16 (≈ 36.5 µM) | 64 (≈ 146 µM) | 64 (≈ 146 µM) | 16 (≈ 36.5 µM) | 64 (≈ 146 µM) | 4.13 (≈ 9.42 µM) | 16 (≈ 36.5 µM) | 64 (≈ 146 µM) | 64 (≈ 146 µM) | 16 (≈ 36.5 µM) | 16 (≈ 36.5 µM) |
| Cc1ccc(S(=O)(=O)NC(=O)Nc2ccccc2C(=O)/C=C/c2ccc(F)cc2)cc1 | 64 (≈ 146 µM) | 16 (≈ 36.5 µM) | 32 (≈ 73 µM) | 16 (≈ 36.5 µM) | 64 (≈ 146 µM) | 32 (≈ 73 µM) | 64 (≈ 146 µM) | 3.96 (≈ 9.03 µM) | 32 (≈ 73 µM) | 64 (≈ 146 µM) | 64 (≈ 146 µM) | 32 (≈ 73 µM) | 16 (≈ 36.5 µM) |
| Cc1ccc(S(=O)(=O)NC(=O)Nc2ccccc2C(=O)/C=C/c2ccccc2Cl)cc1 | 128 (≈ 281 µM) | 128 (≈ 281 µM) | 64 (≈ 141 µM) | 128 (≈ 281 µM) | 128 (≈ 281 µM) | 64 (≈ 141 µM) | 128 (≈ 281 µM) | 12.8 (≈ 28.1 µM) | 64 (≈ 141 µM) | 128 (≈ 281 µM) | 128 (≈ 281 µM) | 64 (≈ 141 µM) | 64 (≈ 141 µM) |
